Compound activity from PubChem.
TMEM16A inh = mouse TMEM16A channel inhibition, primary screen | 1.2% of 310,000 active | Q8BHY3 | HEK293 TMEM16A/YFP iodide influx fluorescence, ionomycin | normalized B-score (activity score, 25-100; higher = stronger inhibition) at 10 µM;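 active = ratio plate-corrected score three or more library SD toward inhibition, starting fluorescence score within five deviations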;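 note: score derived from kinetic fluorescence span divided by baseline fluorescence per well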
Target sequence (Q8BHY3 whole entry, looked up): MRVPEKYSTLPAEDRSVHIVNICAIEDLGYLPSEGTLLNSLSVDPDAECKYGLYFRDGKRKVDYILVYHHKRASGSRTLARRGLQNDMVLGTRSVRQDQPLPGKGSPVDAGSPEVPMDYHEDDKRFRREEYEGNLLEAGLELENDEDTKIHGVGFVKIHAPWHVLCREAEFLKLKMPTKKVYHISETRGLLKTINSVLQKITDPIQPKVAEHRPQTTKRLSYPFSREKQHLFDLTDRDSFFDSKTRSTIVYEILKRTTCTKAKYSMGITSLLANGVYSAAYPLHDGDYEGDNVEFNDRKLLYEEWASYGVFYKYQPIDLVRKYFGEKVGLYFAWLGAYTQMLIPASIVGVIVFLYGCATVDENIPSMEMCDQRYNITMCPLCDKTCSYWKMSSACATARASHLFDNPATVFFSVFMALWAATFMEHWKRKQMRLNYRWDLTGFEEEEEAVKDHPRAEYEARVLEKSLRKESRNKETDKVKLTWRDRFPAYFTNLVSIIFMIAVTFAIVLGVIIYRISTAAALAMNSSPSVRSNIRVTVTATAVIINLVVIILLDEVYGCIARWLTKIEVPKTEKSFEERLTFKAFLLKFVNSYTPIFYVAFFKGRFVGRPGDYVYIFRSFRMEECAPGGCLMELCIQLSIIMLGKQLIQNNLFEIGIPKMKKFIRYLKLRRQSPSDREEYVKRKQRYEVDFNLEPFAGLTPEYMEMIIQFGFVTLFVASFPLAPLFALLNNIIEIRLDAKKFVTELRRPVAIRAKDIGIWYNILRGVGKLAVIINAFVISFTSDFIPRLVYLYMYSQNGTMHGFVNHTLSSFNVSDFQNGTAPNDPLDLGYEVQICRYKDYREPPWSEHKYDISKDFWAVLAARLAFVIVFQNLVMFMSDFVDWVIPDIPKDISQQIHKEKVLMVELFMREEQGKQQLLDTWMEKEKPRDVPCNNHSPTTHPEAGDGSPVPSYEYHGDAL
Hep lipid drop = modulators of hepatic lipid droplet formation; 0.4% of 240,000 active; inhibition, % at 6.5 µM; AID 1656; AML12 mouse hepatocytes, oleate lipid droplets, BODIPY imaging;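 active = lipid droplet intensity inhibited by at least 50%, with more than 500 cells counted; inconclusive = wells with under 300 cells, treated as cytotoxic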
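material = mouse AML12 hepatocyte cell line, fixed after treatment | also added = 100 µM oleic acid challenge | doses = compound at 6.5 µM only | schedule = overnight exposure | technique = Image-based BODIPY and DAPI two-channel analysis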
CHOP inh = blocks CHOP induction under ER stress. AID 2732. 3.8% of 220,000 active. CHO-K1 CHOP-promoter luciferase, tunicamycin-induced, 15-18 h. inhibition, % at 10 µM;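 active = compounds that reduced the stress-induced luciferase reporter signal by more than about 70% of percent inhibition, limit read from the data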;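 note: 0% = tunicamycin plus vehicle and 100% = wells without tunicamycin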
UPR CHOP act = apoptotic UPR (CHOP) activation | CHO-CHOP luciferase reporter, luminescence; percent of tunicamycin response over DMSO baseline | AID 449763 | activation, % at 10 µM | 0.34% of 330,000 active;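 active = at 10 µM dose, activation of 40% or more, normalized to positive control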;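 note: 100% = tunicamycin at 10 µg/mL and 0% = DMSO alone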
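Test system: CHO CHOP reporter cells. Input: 500 CHO-CHOP cells per well. Medium: F12 with 10% FBS. Technique: luciferase luminescence. Measure: percent activation relative to tunicamycin control. Dosing: 10 µM compound, 0.5% DMSO. Timing: 16-18 h cell attachment, then 6 h compound exposure, 37 °C.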
XBP1 UPR activ = activators of adaptive arm of unfolded protein response (XBP1). activation, % at 20 µM. CHO-XBP1 luciferase reporter, IRE1-XBP1 UPR activation, luminescence; percent of tunicamycin response, DMSO as zero. 0.33% of 330,000 active;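 active = versus positive control, 20 µM dose yields 30% or more activation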;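 note: 100% = tunicamycin at 10 µg/mL and 0% = DMSO only wells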
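Material: CHO cell line with stable XBP1 luciferase reporter; buffer or medium: F12 medium containing 10% fetal bovine serum; compound: single point, 20 µM final compound, 1% DMSO; incubation: 6 h treatment, 37 °C; measured by: glow luminescence from Steady-Glo reagent; evaluation: activation, % of tunicamycin; control set: tunicamycin high, DMSO low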
ANO1 activ = mouse TMEM16A channel activation, primary screen; Q8BHY3; HEK293 TMEM16A/YFP-H148Q/I152L, iodide quench fluorescence; hits give low values; B-score at 10 µM; 0.3% of 340,000 active;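 active = fluorescence-ratio B-score plate-corrected deviation score at least 3 library SD below zero, with starting fluorescence score within 5 deviations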;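 note: channel opened by trigger with iodide after compound preincubation; score built on the fluorescence ratio of max minus min over baseline; more negative score means more quench and so TMEM16A activation or potentiation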
Starred values were filed as active, the others as inactive. Rows were chosen to be rich in hits. Some 4.2% of all compounds tested hit in one or more screens of this group.

Screening Cc1ccc(OCC(=O)NCCN2CCN(C(=O)COc3ccc(C)cc3)CC2)cc1 returned TMEM16A inh inactive, Hep lipid drop 1, CHOP inh -17, UPR CHOP act 0, XBP1 UPR activ -2 and ANO1 activ inactive.
For O=C(COC(=O)c1cccc(O)c1)Nc1ccc(Cl)cc1C(=O)c1ccccc1 the results were TMEM16A inh inactive, Hep lipid drop -4, CHOP inh 80*, UPR CHOP act -1, XBP1 UPR activ 2 and ANO1 activ inactive.
Screening COc1ccc(/C=C/C(=O)c2c(O)n(CCC3=CCCCC3)c(=O)[nH]c2=O)cc1 returned TMEM16A inh inactive, Hep lipid drop -2, CHOP inh 81*, UPR CHOP act 0, XBP1 UPR activ 2 and ANO1 activ inactive.
`CN(C)c1ccc(/C=C2\C(=O)NC(=O)N(Cc3ccc(F)cc3)C2=O)cc1` gave TMEM16A inh inactive, Hep lipid drop 35, CHOP inh 31, UPR CHOP act 1, XBP1 UPR activ 0 and ANO1 activ inactive.
For [O-]c1ccccc1-[n+]1c(-c2ccccc2)cc(-c2ccccc2)cc1-c1ccccc1 the results were TMEM16A inh 100*, UPR CHOP act -1, XBP1 UPR activ 3 and ANO1 activ inactive.
C=C1C(=O)O[C@@H]2C[C@@H](C)[C@@H]3C=CC(=O)[C@@]3(C)[C@@H](OC(=O)CC(=O)O[C@H]3[C@@H]4C(=C)C(=O)O[C@@H]4C[C@@H](C)[C@@H]4C=CC(=O)[C@]43C)[C@H]12 was read as TMEM16A inh inactive, Hep lipid drop inconclusive, CHOP inh 108*, UPR CHOP act -9, XBP1 UPR activ -9 and ANO1 activ inactive.
Cc1cc(OCC(=O)N[C@H](C(=O)O)c2ccccc2)c2c3c(c(=O)oc2c1)CCC3 was read as TMEM16A inh inactive, UPR CHOP act -1, XBP1 UPR activ 0 and ANO1 activ -16*.
Screening CCOC(=O)COc1ccc2c(c1)c(C(C)=O)c(C)n2Cc1ccccc1 returned TMEM16A inh inactive, Hep lipid drop 3, CHOP inh 15, UPR CHOP act 0, XBP1 UPR activ -2 and ANO1 activ -5.5*.
For C=C(C=O)C[C@@H]1C[C@H](O)C2OC3C[C@]4(C)OC5/C=C\CC6OC7C(CC=CCC6OC5CCCC4OC3CC2O1)OC1CC2OC3CC(=O)OC3C[C@@H](C)C[C@@]2(C)OC1C[C@@H]7C (stereo partly specified) the results were Hep lipid drop 26, CHOP inh 107*, UPR CHOP act -9 and XBP1 UPR activ -9.
CC1CN=C(Nc2ccc(F)cc2)S1 (stereo unspecified) was read as TMEM16A inh inactive, Hep lipid drop 13, CHOP inh 18, UPR CHOP act -2, XBP1 UPR activ 0 and ANO1 activ -4.6*.
For CN(N=O)c1cc(O)ccc1O the results were CHOP inh -12.
C[C@]12CC[C@@H](O)CC1CC[C@@H]1[C@@H]2CC[C@]2(C)C(=O)CC[C@@H]12 (stereo partly specified) was read as CHOP inh -2.
`COc1cc2c(cc1/C=C/[N+](=O)[O-])OCO2` gave Hep lipid drop 5, CHOP inh 93* and ANO1 activ inactive.
Oc1ccccc1-[n+]1c(-c2ccccc2)cc(-c2ccccc2)cc1-c1ccccc1 was read as TMEM16A inh inactive, UPR CHOP act 0, XBP1 UPR activ 2 and ANO1 activ inactive.
CC(C)[C@]12O[C@H]1[C@@H]1O[C@]13[C@]1(O[C@H]1C[C@H]1C4=C(CC[C@@]13C)C(=O)OC4)[C@@H]2O was read as TMEM16A inh inactive, Hep lipid drop 87* and CHOP inh 103*.
`O=C1NC(=O)C(=Cc2ccc(-c3ccc(S(=O)(=O)N4CCOCC4)cc3)o2)C(=O)N1` gave TMEM16A inh inactive, Hep lipid drop -6, UPR CHOP act -2, XBP1 UPR activ 1 and ANO1 activ inactive.
Screening COc1ccc(CNC(C)Cc2cccs2)cc1 (stereo unspecified) returned TMEM16A inh inactive, Hep lipid drop -7, CHOP inh -10, UPR CHOP act 0, XBP1 UPR activ 0 and ANO1 activ -27*.
`CN1CCN(c2ccc(N)cc2Cl)CC1` gave TMEM16A inh inactive, Hep lipid drop 17, CHOP inh 18, UPR CHOP act 0, XBP1 UPR activ -2 and ANO1 activ inactive.
CC1CCN(S(=O)(=O)c2ccc(NN=C(C#N)C#N)cc2)CC1 was read as TMEM16A inh 100*, Hep lipid drop -13, CHOP inh 50, UPR CHOP act 0 and XBP1 UPR activ -5.
`CCCNc1nc(OC)nc(N2CC3CC(C2)c2cccc(=O)n2C3)n1` (stereo unspecified) gave TMEM16A inh inactive, Hep lipid drop -21, CHOP inh 9, UPR CHOP act 0, XBP1 UPR activ -1 and ANO1 activ inactive.
Cc1c(Cl)cccc1N1C(=O)NC(=O)/C(=C\c2cc(C)n(-c3cccc(C(=O)O)c3C)c2C)C1=O was read as TMEM16A inh inactive, Hep lipid drop -9, UPR CHOP act 0, XBP1 UPR activ 1 and ANO1 activ inactive.
Screening Nc1ncnc2c1ncn2[C@@H]1O[C@H](COP(=O)(O)CP(=O)(O)OP(=O)(O)O)[C@H](O)C1O (stereo partly specified) returned CHOP inh 15.
For COC(=O)C1C2c3ccccc3C(c3ccccc32)C1C(=O)OC (stereo unspecified) the results were TMEM16A inh inactive, Hep lipid drop -2, CHOP inh 27, UPR CHOP act 2, XBP1 UPR activ 1 and ANO1 activ -8.8*.
For CCC(C)N1C(=O)/C(=C\c2ccc(N3CCCCCC3)cc2)C(=O)NC1=S (stereo unspecified) the results were TMEM16A inh inactive, Hep lipid drop -49, CHOP inh 71*, UPR CHOP act 23, XBP1 UPR activ 1 and ANO1 activ inactive.
Screening O=C(CN1CC=C(c2ccccc2)CC1)NC(=O)NCc1ccco1 returned TMEM16A inh inactive, CHOP inh 76*, UPR CHOP act 1, XBP1 UPR activ 0 and ANO1 activ inactive.
Screening CCOC(=O)c1c(-n2c(C)cc(/C=C3\C(=O)NC(=O)N(C)C3=O)c2C)sc2c1CCCC2 returned TMEM16A inh inactive, CHOP inh 77*, UPR CHOP act 1, XBP1 UPR activ -1 and ANO1 activ inactive.
Screening C=CCN1C[C@@H](C)N([C@H](c2ccc(C(=O)N(CC)CC)cc2)c2cccc(OC)c2)C[C@@H]1C returned CHOP inh -16.
